Screening results (PubChem BioAssay)
This is a sample that favours compounds with a hit; in the whole collection about 2.7% have one here.
PRMT1 FP inh: PRMT1 methyltransferase inhibitors, primary screen, biochemical, fluorescence polarization | Protein arginine N-methyltransferase 1 (Homo sapiens), Q99873 | inhibition, % at 2.79 µM | 370,000 compounds, 1.3% hits | AID 652257, 2013 | recombinant PRMT1, activity-based probe fluorescence polarization;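 active = inhibition above about 21% made by adding two undisclosed values, limit read from the data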
TCR CD3 inh: inhibitors of human TCR-CD3 interaction, primary screen, biochemical, fluorescence, TAMRA-labeled TCR probe; inhibition, % at 9.4 µM; 360,000 compounds, 0.37% hits;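 also: recombinant mutant TCR 2C K166C tagged with TAMRA read by polarization; 0% = receptor in buffer alone and 100% = receptor with positive control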
HTRA1 inhibitor: HTRA1 serine protease inhibitors, primary screen, biochemical, fluorescence polarization, HTS. Q92743. recombinant HTRA1, FP-rhodamine activity-based probe. inhibition, % at 5.96 µM. 340,000 compounds, 0.5% hits. AID 504803, 2011; in the data active = inhibition above about 36%;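 also: 0% = enzyme with DMSO and 100% = wells lacking enzyme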
Target sequence (Q92743 whole entry, looked up): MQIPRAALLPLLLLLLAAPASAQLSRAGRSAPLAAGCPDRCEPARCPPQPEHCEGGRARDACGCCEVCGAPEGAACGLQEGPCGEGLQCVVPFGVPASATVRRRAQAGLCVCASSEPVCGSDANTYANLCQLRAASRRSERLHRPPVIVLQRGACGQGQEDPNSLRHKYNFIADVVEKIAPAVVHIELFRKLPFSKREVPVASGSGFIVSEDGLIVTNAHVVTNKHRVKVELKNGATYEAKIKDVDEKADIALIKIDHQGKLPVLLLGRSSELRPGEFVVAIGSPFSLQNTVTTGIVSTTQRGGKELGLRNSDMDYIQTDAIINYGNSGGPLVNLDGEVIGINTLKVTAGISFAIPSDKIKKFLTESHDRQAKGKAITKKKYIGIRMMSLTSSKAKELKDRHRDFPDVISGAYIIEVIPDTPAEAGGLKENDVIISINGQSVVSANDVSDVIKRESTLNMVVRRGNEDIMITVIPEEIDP
ABHD4 inh: ABHD4 inhibitors, primary screen, biochemical, fluorescence polarization, mouse; inhibition, % at 8.92 µM; 370,000 compounds, 0.54% hits; (Lyso)-N-acylphosphatidylethanolamine lipase (Mus musculus), Q8VD66; purified mABHD4, FP-Rh probe fluorescence polarization;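 active = inhibition exceeding the mean over every tested compound plus 3 SD, cut at about 30% in these data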;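 also: 0% = plate median of compound wells and 100% = S159A mutant with DMSO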
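Assay system: wild-type mouse ABHD4 protein; compound: single nominal dose of 8.92 µM, 0.89% DMSO final; schedule: 45 min + 60 min at 25 °C; measured by: FP readout, ex 525 nm / em 598 nm; evaluation: % inhibition of FP-Rh probe binding versus controls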
SIAE inh: human SIAE inhibitors, primary screen, biochemical, fluorescence polarization, FP-Rh probe, 1536-well HTS. SIAE FP-Rh probe binding. Sialate O-acetylesterase (Homo sapiens), Q9HAT2. 370,000 compounds, 0.69% hits. inhibition, % at 9.66 µM;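 active = inhibition above a cutoff: mean of compounds within the control limits plus 3 SD of those, cut at about 17% in these data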;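 also: 0% = plate median of compound wells and 100% = probe without SIAE protein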
BSA TAMRA ctr: compounds interfering with TAMRA-BSA probe, counter-screen for TCR-CD3 interaction inhibitor project, biochemical, fluorescence, TAMRA-labeled BSA | shares compounds with TCR CD3 inh | TAMRA-labeled BSA probe fluorescence counterscreen | inhibition, % at 9.4 µM | 1,200 compounds, 10% hits | AID 652035, 2013; in the data active = inhibition above about 23%;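 also: 0% = buffer low control and 100% = reference high control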
TCR-CD3 conf: TCR-CD3 interaction inhibitors, retest, confirmation, biochemical, fluorescence, TAMRA-labeled TCR probe; shares compounds with TCR CD3 inh; TAMRA-labeled TCR probe fluorescence binding assay; inhibition, % at 9.4 µM; 1,200 compounds, 48% hits; AID 652036, 2013
Starred values were filed as active, the others as inactive. Rule as the data show it, unless noted: active = inhibition above about 19%; inactive = the rest.

Results for CCOC(=O)C1=C(N)Oc2cc(C)oc(=O)c2C1c1cccnc1 (centres undefined) ?
PRMT1 FP inh: -3; TCR CD3 inh: 21*; HTRA1 inhibitor: 0; ABHD4 inh: 2; SIAE inh: 2; BSA TAMRA ctr: 3; TCR-CD3 conf: 0

Results for Cc1cc(C(=O)N/N=C/c2ccc([N+](=O)[O-])cc2)c2ccccc2n1 ?
PRMT1 FP inh: -8; TCR CD3 inh: 8; HTRA1 inhibitor: 4; ABHD4 inh: -3; SIAE inh: -4

Results for O=C(c1ccc2nc(-c3ccco3)c(-c3ccco3)nc2c1)N1CCN(c2ncccn2)CC1 ?
PRMT1 FP inh: 35*; TCR CD3 inh: 29*; HTRA1 inhibitor: 22; ABHD4 inh: 33*; SIAE inh: 35*; BSA TAMRA ctr: -1; TCR-CD3 conf: 25*

How did C=CCN1C(C(=O)OC)CN(Cc2cn(CCC3OCCO3)nn2)CCS1(=O)=O (centres undefined) do in these assays?
PRMT1 FP inh: 0; ABHD4 inh: -3; SIAE inh: 3

Results for O=C(NC(C(=O)N/N=C/c1cc([N+](=O)[O-])ccc1O)c1n[nH]c(=O)c2ccccc12)c1ccccc1 (centres undefined) ?
PRMT1 FP inh: 3; TCR CD3 inh: 29*; HTRA1 inhibitor: 3; ABHD4 inh: 23; SIAE inh: -8; BSA TAMRA ctr: -5; TCR-CD3 conf: 38*

Results for CC(=O)Nc1ccc(NC(=O)c2cc(S(=O)(=O)N3CCCCC3)ccc2N2CCOCC2)cc1 ?
PRMT1 FP inh: -2; TCR CD3 inh: 4; HTRA1 inhibitor: 2; ABHD4 inh: -3; SIAE inh: -7

How did CC(OC(=O)c1ccc(NC(=O)CC#N)cc1)C(=O)NC(c1ccccc1)c1ccccc1 (centres undefined) do in these assays?
PRMT1 FP inh: -4; TCR CD3 inh: 29*; HTRA1 inhibitor: -77; ABHD4 inh: -56; SIAE inh: -51; BSA TAMRA ctr: 4; TCR-CD3 conf: 1

How did Cc1ccccc1N1CCN(C2=Nc3ccccc3Sc3ccccc32)CC1 do in these assays?
PRMT1 FP inh: 1; ABHD4 inh: -4; SIAE inh: 8

Results for CC(C)c1ccc(NC(=O)Cc2cn(C)c3ccccc23)cc1 ?
PRMT1 FP inh: -2; TCR CD3 inh: 4; HTRA1 inhibitor: -17; ABHD4 inh: -4; SIAE inh: 3

What do the screens show for `COc1ccccc1C(=O)NCCC(=O)NNC(=O)c1ccccc1O`?
PRMT1 FP inh: 9; TCR CD3 inh: 45*; HTRA1 inhibitor: -5; ABHD4 inh: 8; SIAE inh: 6; BSA TAMRA ctr: -16; TCR-CD3 conf: 30*

How did COc1ccccc1/C=N/N1C(=O)c2cccc3cccc(c23)C1=O do in these assays?
PRMT1 FP inh: 0; TCR CD3 inh: 32*; HTRA1 inhibitor: 13; ABHD4 inh: 23; SIAE inh: 8; BSA TAMRA ctr: 33*; TCR-CD3 conf: 19*

What do the screens show for `CCCn1c(=O)c(C(=O)Nc2ncccc2O)c(O)c2ccccc21`?
PRMT1 FP inh: 6; TCR CD3 inh: 22*; HTRA1 inhibitor: 6; ABHD4 inh: 3; SIAE inh: -2; BSA TAMRA ctr: -9; TCR-CD3 conf: 21*

What do the screens show for `CC(C)(C)OC(=O)N[C@H](C(=O)OC(C)(C)C)c1ccc2ccccc2c1`?
PRMT1 FP inh: -1; TCR CD3 inh: 1; HTRA1 inhibitor: 6; ABHD4 inh: 1; SIAE inh: -1

Results for Cc1cc(C)c(S(=O)(=O)N2CCN(c3ccccc3)CC2)c(C)c1 ?
PRMT1 FP inh: 2; TCR CD3 inh: 7; HTRA1 inhibitor: -14; ABHD4 inh: -8; SIAE inh: 4

How did Cc1ccc(S(=O)(=O)N2CCC(C(=O)NNC(=O)c3ccccc3O)CC2)cc1 do in these assays?
PRMT1 FP inh: 0; TCR CD3 inh: 52*; HTRA1 inhibitor: 20; ABHD4 inh: 6; SIAE inh: -2; BSA TAMRA ctr: -5; TCR-CD3 conf: 36*

How did Cc1ccc(S(=O)(=O)N2CCC(C(=O)NNC(=O)c3ccccc3O)CC2)cc1C do in these assays?
PRMT1 FP inh: -1; TCR CD3 inh: 41*; HTRA1 inhibitor: 16; ABHD4 inh: 1; SIAE inh: 1; BSA TAMRA ctr: 3; TCR-CD3 conf: 32*

Results for Cc1nc(S/C(=C/c2ccc(OCc3ccc(C(=O)O)cc3)cc2)C(=O)O)n[nH]1 ?
PRMT1 FP inh: 0; TCR CD3 inh: 22*; HTRA1 inhibitor: -4; ABHD4 inh: -21; SIAE inh: -3; BSA TAMRA ctr: -6; TCR-CD3 conf: 32*

What do the screens show for `CCCCc1c(-c2ccccc2OC)ncn1Cc1c(Cl)cccc1Cl`?
PRMT1 FP inh: 5; TCR CD3 inh: 0; ABHD4 inh: 14; SIAE inh: -2

How did CC1(C)CC(=O)C=C(NC2CCCC(O)C2)C1 (centres undefined) do in these assays?
PRMT1 FP inh: -2; TCR CD3 inh: 0; HTRA1 inhibitor: 3; ABHD4 inh: 4; SIAE inh: 1

How did COc1ccc(C(C(=O)N(C)C2CCCC2)N(Cc2ccc(F)cc2)C(=O)c2ncn[nH]2)cc1OC (centres undefined) do in these assays?
PRMT1 FP inh: 5; ABHD4 inh: -2; SIAE inh: 4

How did COC(=O)c1c(C)[nH]c(C(=O)COC(=O)CCc2ccc(OC)c(OC)c2)c1C do in these assays?
PRMT1 FP inh: -4; TCR CD3 inh: 8; HTRA1 inhibitor: 2; ABHD4 inh: 7; SIAE inh: 2

How did O=C(OCc1ccccc1)c1ccc(Br)o1 do in these assays?
PRMT1 FP inh: -1; TCR CD3 inh: 48*; HTRA1 inhibitor: -1; ABHD4 inh: -3; SIAE inh: 2; BSA TAMRA ctr: 0; TCR-CD3 conf: -1

What do the screens show for `Cc1ccc(NC(=O)COC(=O)c2csc3c2CCC(C)C3)cc1S(=O)(=O)N1CCCCC1` (centres undefined)?
PRMT1 FP inh: 0; TCR CD3 inh: 19*; HTRA1 inhibitor: -54; ABHD4 inh: -44; SIAE inh: -70; BSA TAMRA ctr: 5; TCR-CD3 conf: 3
